# PKD1 kinase inh – PKD1 (human) kinase inhibition. PKD1 kinase fluorescence polarization assay. inhibition, % (test concentration not listed). 200,000 compounds, 0.056% hits. AID 797; in the data active = inhibition above about 50%
# Target sequence (Q15139 whole entry, looked up): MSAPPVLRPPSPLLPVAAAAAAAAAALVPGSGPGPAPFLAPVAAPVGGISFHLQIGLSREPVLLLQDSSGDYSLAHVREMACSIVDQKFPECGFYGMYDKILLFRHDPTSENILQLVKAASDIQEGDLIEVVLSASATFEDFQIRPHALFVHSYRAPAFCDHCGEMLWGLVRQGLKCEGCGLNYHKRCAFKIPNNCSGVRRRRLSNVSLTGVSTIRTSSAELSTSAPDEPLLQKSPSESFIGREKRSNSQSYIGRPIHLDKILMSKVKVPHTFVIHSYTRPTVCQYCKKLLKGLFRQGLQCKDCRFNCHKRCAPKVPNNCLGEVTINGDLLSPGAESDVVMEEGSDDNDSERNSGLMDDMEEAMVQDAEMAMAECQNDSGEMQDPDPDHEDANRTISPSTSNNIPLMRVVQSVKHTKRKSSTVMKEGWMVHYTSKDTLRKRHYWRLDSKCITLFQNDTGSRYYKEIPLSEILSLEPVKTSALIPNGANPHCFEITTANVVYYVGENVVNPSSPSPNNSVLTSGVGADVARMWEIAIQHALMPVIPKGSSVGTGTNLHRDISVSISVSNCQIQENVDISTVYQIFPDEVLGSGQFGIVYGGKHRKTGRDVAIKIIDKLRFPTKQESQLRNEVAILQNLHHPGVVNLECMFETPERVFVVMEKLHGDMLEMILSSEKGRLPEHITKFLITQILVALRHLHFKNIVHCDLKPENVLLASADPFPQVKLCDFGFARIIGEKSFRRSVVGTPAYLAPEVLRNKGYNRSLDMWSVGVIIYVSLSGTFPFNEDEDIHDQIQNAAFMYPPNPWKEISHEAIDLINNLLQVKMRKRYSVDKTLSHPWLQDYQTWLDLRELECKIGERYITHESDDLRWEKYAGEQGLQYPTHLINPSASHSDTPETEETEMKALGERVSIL
# Hsp70 act – transcriptional activators of Hsp70; HeLa Hsp70 promoter luciferase reporter, luminescence; scaled: vehicle 0, proteasome-inhibitor control 100%; activation, % at 10 µM; 200,000 compounds, 0.04% hits; AID 1203;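 active = activation above the mean across all tested compounds plus 3 SD, cutoff set per campaign, cut at about 5.5% in these data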;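 also: 100% = MG132 at 30 µM as the positive control and 0% = DMSO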
# PP1 inh – blocks human PP1-alpha phosphatase, a PP5 counter-screen; P62136; purified PP1alpha, OMFP fluorescence; inhibition, % at 6.7 µM; 320,000 compounds, 0.9% hits; AID 2235;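 active = inhibition above the mean inhibition of all tested compounds plus 3 SD, computed separately for each screening campaign, cut at about 15% in these data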
# PP5 primary – inhibitors of human protein phosphatase 5 (PP5). purified PP5c, OMFP substrate fluorescence. 320,000 compounds, 0.18% hits. inhibition, % at 6.7 µM. P53041. AID 1987;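 active = inhibition above the campaign's mean inhibition across all tested compounds plus 3 SD, cut at about 9.5% in these data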;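 also: 0% = DMSO only and 100% = 100 µM cantharidin control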
# RBBP9 inhibitor – inhibitors of human serine hydrolase RBBP9; inhibition, % at 7.94 µM; 220,000 compounds, 0.2% hits; recombinant RBBP9, FP-Rh probe fluorescence polarization;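 active = inhibition above the campaign mean of all tested compounds plus 3 SD, cut at about 14% in these data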;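 also: plate controls were DMSO wells with RBBP9 for no effect and wells lacking RBBP9 protein for full effect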
#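 Controls: DMSO-treated enzyme wells and wells lacking RBBP9 | Material: RBBP9 protein | Technique: Fluorescence polarization | Replication: Single well per compound, no replicates | Buffer or medium: Tris-NaCl-Pluronic buffer, pH 8.0 | Timing: 30 min compound preincubation, 45 min probe labeling, 25 °C | Read-out basis: Percent inhibition from mP, scaled between DMSO and no-protein wells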
# p97 ATPase inh – human p97 ATPase inhibition. P55072. recombinant p97 ATPase, Kinase-Glo ATP luminescence, 3 h. inhibition, % at 8 µM. 220,000 compounds, 0.42% hits. AID 1481; in the data active = inhibition above about 15%;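 also: 0% = DMSO vehicle and 100% = wells lacking enzyme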
# p97 inh conf – human p97 ATPase inhibition, confirmation. inhibition, % at 8 µM. AID 1517. recombinant p97 ATPase, Kinase-Glo ATP luminescence. 760 compounds, 44% hits. shares compounds with p97 ATPase inh;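 active = percent inhibition of p97 ATPase above a set limit, the primary screen's mean plus 3 SD, cut at about 15% in these data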;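 also: 0% = DMSO wells and 100% = wells lacking p97 protein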
# Active calls of the source: *; / = not tested or not shown. Only some compounds are listed: those with a hit (about 1.5% of all), similar ones and a draw of the others.
SMILES,PKD1 kinase inh,Hsp70 act,PP1 inh,PP5 primary,RBBP9 inhibitor,p97 ATPase inh,p97 inh conf
CCC(CO)Oc1cc(NCc2ccccc2Cl)c2ncn(C(C)C)c2c1 (stereo unspecified),/,/,1,4,/,/,/
CCN(CC)S(=O)(=O)c1ccc(NS(=O)(=O)CC23CCC(CC2=O)C3(C)C)cc1 (stereo unspecified),-6,0,-1,0,-4,1,/
Cc1cc(N/N=C/c2ccc(O)cc2O)nc(N2CCOCC2)n1,/,/,0,1,1,15*,17*
CC(NC(=O)NC(=O)c1cccc(Cl)c1)c1ccccc1 (stereo unspecified),/,/,-5,-1,/,/,/
CC(=O)NS(=O)(=O)c1ccc(NC(=O)c2cc3c(=O)n4ccccc4nc3s2)cc1,/,/,-4,-3,-7,17*,7
CCOC(=O)CC(=O)CSc1nccc(-c2cccnc2)n1,/,/,1,1,-1,8,/
CC(=O)Nc1ccc(N=Cc2c(O)c(C(=O)Nc3ccccc3)cc3ccccc23)cc1,30,0,-3,2,3,7,/
Cc1cc(-c2cn3ccccc3n2)c(C)n1-c1ccccc1,0,0,12,0,4,8,/
Nc1c(C(=O)NCc2ccco2)c2nc3ccccc3nc2n1CCc1ccccc1,-1,0,/,/,-6,18*,7
COc1cc2c(cc1NC(=O)CSc1nnc(Cc3cccs3)n1Cc1ccco1)oc1ccccc12,10,0,13,6,-6,10,/
CC(C)C(=O)Nc1ccc(C(=O)CSc2nnc(C3CC3)n2C2CC2)cc1,/,/,-9,1,/,/,/
COc1ccc(NC2=C(Cl)C(=O)N(c3ccccc3)C2=O)c(OC)c1,-3,0,1,2,-5,25*,7
C(=N\Nc1nc2ccccc2[nH]1)/c1c[nH]c2ccccc12,8,0,2,5,0,15*,8
N=C1/C(=C\c2ccc(SCc3ccco3)o2)C(=O)N=C2SC=NN12,-13,0,5,1,-5,18*,16*
CCOC(=O)NC(=O)CSc1nc2ccccc2[nH]1,2,0,-1,0,-9,16*,6
CCc1ccccc1N(C(=O)c1snc(C(N)=O)c1N)C(C(=O)NCC1CCCO1)c1ccc(C)o1 (stereo unspecified),/,/,7,0,/,/,/
CN1C(=O)NC(c2ccccc2[N+](=O)[O-])C2=C1CCCC2=O (stereo unspecified),/,/,-2,2,/,/,/
COc1ccc(-c2nc(-c3ccc(O)cc3O)cs2)cc1OC,6,0,/,/,-4,17*,19*
N#Cc1c(-c2cccs2)cc(-c2cccs2)[nH]c1=O,/,/,0,-1,-4,16*,15*
O=C(CCl)NNC(=O)c1c(O)c2ccccc2[nH]c1=O,/,/,0,7,-7,21*,32*
Cn1nnc2cc(C(=O)N3CCSCC3)ccc21,-2,0,-3,1,-2,17*,7
O=C(O)/C=C1\CCCc2ccccc2C1O (stereo unspecified),/,/,-6,6,/,/,/
COc1ccc2nc(C)cc(SCC(=O)NNC(=O)COc3ccccc3)c2c1,-2,0,-2,2,-5,15*,10
CCOC(=O)c1ccc(NC(=O)c2nc[nH]c2C(=O)N[C@@H](CC(C)C)C(=O)OC(C)(C)C)cc1,/,/,7,8,/,/,/
Cc1cc(=O)n(C2CCS(=O)(=O)C2)[nH]1 (stereo unspecified),-6,0,1,6,-10,24*,6
SMILES,PKD1 kinase inh,Hsp70 act,PP1 inh,PP5 primary,RBBP9 inhibitor,p97 ATPase inh,p97 inh conf
O=C(N/N=C/c1c(Cl)nc2ccccn2c1=O)c1cccnc1,/,/,-2,-2,4,17*,9
CC(C)C(=O)Nc1ccc(C(=O)NNC(=O)CCc2ccccc2)cc1,-1,0,2,2,3,2,/
COc1cc(C(=O)c2nccc3cc(OC)c(OC)cc23)c([N+](=O)[O-])cc1OC,-2,0,1,6,4,30*,25*
Cc1ccc(S(=O)(=O)N2CCOCC2)cc1C(=O)Nc1ccc(-c2cn3ccsc3n2)cc1,-3,0,2,3,-3,17*,21*
CCCCn1nc2cc(C(=O)NCc3ccc(OC(F)(F)F)cc3)ccc2c1OC,-9,0,4,4,-6,16*,3
O=C(Nc1ccccc1[N+](=O)[O-])C1COc2ccccc2O1 (stereo unspecified),/,/,2,4,/,/,/
Nc1cc(-c2ccncc2)c[nH]c1=O,-12,0,-1,5,0,23*,5
Cn1nc(C(F)(F)F)cc1Oc1ncc(C(F)(F)F)cc1Cl,-1,0,-2,-1,-5,3,/
COc1cccc(C2C3=C(N=c4s/c(=C\c5cccc(O)c5)c(=O)n42)c2ccccc2CC3)c1OC (stereo unspecified),-1,0,1,4,-13,2,/
O=S(=O)(c1ccc2oc(=S)[nH]c2c1)N1CCCCC1,/,/,0,0,-9,21*,4
Cc1cc(/C=C\c2ccccc2)nc2ccccc12,0,0,-2,3,-4,-6,/
O=C(Nc1nnc(-c2cccnc2)o1)c1cccc(Cl)c1,-4,0,8,-2,-3,3,/
Cc1ccc(S(=O)(=O)N[C@@H](CO)C(=O)N[C@@H](Cc2ccc(O)cc2)C(=O)O)cc1,/,/,0,-2,/,/,/
Cc1c(Br)c(=O)oc2c(Br)c(O)c(O)cc12,7,0,-3,2,1,24*,31*
COc1ccc(N2C(=O)C(Cl)=C(Nc3ccc(OC)cc3OC)C2=O)cc1,-5,0,-3,2,-3,4,/
S=C(Nc1ccc2nsnc2c1)N1CCCC1,-9,0,-2,5,-9,21*,8
O=C(NNC(=O)c1cc2cc(Br)ccc2oc1=O)c1ccc(O)cc1O,-6,0,4,-5,-4,19*,24*
CCn1c2ccccc2c2cc(NC(=O)CSc3nnc(-c4cccc(C)c4)o3)ccc21,0,0,5,-2,-5,15*,24*
COc1ccc(NC(=O)C(Cl)=C(Cl)Cl)cn1,-7,0,/,/,-3,28*,35*
O=C(/C=C/Nc1ccc(F)c(Cl)c1)c1ccccc1,/,/,5,3,/,/,/
CC(C)c1ccc(NC(=O)C(c2ccccc2)N2CC(=O)Nc3ccccc32)cc1 (stereo unspecified),9,0,12,-1,-5,15*,6
Cc1ccc(O)c(-n2nc3ccccc3n2)c1,-1,1,-4,1,-6,1,/
N#C/C(=C\Nc1ccccc1O)c1nc2ccccc2o1,-6,0,2,8,-15,4,/
